We go through one molecule from ChEMBL document CHEMBL4024771, “Optimization of Orally Bioavailable Enhancer of Zeste Homolog 2 (EZH2) Inhibitors Using Ligand and Property-Based Design Strategies: Identification of Development Candidate …” (J Med Chem, 2018).

The nature of data set [1]: Passive permeability in MDCK cells at 2 uM after 90 mins by LC-MS/MS analysis. The format is ADME, cell-based, Canis lupus familiaris. Particulars: dog, MDCK; read-out: permeability. In a few lines: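 Low-efflux MDCK cells (MDCK-LE) on 96-well inserts, used on day 4. Monodirectional transport of 2 μM drug in transport buffer with 0.1% DMSO at 37 °C. Donor and receiver sampled at 0 and 90 min for LC−MS/MS. Donor pH 6.5 and 7.4, receiver pH 7.4.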

Data set [2] concerns the target T1, Histone-lysine N-methyltransferase EZH2 (Homo sapiens, UniProt Q15910).
Target sequence in this assay (Q15910 whole entry, looked up): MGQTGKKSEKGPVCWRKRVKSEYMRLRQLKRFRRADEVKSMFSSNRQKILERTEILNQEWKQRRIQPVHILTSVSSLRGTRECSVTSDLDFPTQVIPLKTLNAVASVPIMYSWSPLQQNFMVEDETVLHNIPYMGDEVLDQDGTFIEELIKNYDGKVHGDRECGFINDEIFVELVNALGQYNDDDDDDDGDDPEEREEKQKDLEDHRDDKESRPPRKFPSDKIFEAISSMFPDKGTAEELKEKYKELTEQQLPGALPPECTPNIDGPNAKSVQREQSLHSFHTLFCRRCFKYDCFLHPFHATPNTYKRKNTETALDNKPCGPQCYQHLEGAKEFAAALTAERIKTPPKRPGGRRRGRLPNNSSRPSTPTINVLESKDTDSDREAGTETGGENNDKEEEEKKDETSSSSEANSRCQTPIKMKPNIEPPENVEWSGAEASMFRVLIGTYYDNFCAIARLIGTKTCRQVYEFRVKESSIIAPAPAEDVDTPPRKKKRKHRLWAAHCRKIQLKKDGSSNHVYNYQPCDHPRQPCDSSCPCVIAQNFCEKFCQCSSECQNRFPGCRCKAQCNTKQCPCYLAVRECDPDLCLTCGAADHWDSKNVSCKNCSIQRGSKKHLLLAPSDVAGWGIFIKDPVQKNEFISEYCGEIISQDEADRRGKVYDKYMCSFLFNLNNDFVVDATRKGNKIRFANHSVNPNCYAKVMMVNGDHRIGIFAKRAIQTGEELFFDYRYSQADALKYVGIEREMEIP
In the next data set the target is Cytochrome P450 2C9 (Homo sapiens, UniProt P11712). Nature of the data set: Inhibition of CYP2C9 (unknown origin). The format is ADME.
Data set [3] concerns the target T2, Histone-lysine N-methyltransferase EZH1 (Homo sapiens, UniProt Q92800).
T2 sequence (Q92800 whole entry): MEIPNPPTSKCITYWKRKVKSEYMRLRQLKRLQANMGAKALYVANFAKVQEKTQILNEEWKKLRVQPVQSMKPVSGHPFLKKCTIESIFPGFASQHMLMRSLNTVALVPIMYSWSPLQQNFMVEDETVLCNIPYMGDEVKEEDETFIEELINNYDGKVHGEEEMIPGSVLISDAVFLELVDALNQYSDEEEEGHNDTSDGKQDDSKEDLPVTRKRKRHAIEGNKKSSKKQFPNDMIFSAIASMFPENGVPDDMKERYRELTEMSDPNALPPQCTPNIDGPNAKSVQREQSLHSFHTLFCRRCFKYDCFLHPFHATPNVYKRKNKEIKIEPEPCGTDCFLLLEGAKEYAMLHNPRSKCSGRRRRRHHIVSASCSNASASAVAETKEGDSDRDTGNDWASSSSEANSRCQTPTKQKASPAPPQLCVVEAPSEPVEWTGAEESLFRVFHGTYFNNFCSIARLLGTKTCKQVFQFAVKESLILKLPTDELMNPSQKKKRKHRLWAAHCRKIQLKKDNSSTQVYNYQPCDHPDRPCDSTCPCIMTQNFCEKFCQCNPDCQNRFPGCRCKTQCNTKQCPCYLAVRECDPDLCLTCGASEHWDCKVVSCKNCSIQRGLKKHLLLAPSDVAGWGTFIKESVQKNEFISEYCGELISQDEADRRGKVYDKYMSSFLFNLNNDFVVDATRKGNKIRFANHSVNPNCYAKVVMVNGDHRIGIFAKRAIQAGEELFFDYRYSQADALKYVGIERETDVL
Nature of the data set: Binding affinity to EZH1 (unknown origin).

The target in data set [4] is T1, Histone-lysine N-methyltransferase EZH2. Put plainly: Binding affinity to EZH2 (unknown origin).
Target sequence in this assay (Q15910 whole entry): as the sequence (Q15910 whole entry, looked up) above
In data set [5] the test system is Mus musculus. Nature of the data set: Time at which free plasma concentration stays above antiproliferative KARPAS422 cells IC90 level in mouse xenografted with human KARPAS422 cells at 300 mg/kg, po bid.
Data set [6] relates to Mus musculus. Nature of the data set: In vivo inhibition of EZH2 in mouse xenografted with human KARPAS422 cells harboring EZH2 Y641N mutant assessed as reduction in H3K27me3 level in tumor at 100 mg/kg, sc qd measured 4 hrs post last dose on day 9 relative to control. It is filed as functional. Particulars: KARPAS-422, sc. In a few lines:
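Mice bearing Karpas-422 (EZH2 Y641N) xenografts were dosed with crystalline suspension orally twice daily (7 h/17 h) or subcutaneously once daily. Tumors were collected on day 9, 4 h after the last dose, for H3K27me3 quantification.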

Cytochrome P450 2C9, sequence (P11712 whole entry): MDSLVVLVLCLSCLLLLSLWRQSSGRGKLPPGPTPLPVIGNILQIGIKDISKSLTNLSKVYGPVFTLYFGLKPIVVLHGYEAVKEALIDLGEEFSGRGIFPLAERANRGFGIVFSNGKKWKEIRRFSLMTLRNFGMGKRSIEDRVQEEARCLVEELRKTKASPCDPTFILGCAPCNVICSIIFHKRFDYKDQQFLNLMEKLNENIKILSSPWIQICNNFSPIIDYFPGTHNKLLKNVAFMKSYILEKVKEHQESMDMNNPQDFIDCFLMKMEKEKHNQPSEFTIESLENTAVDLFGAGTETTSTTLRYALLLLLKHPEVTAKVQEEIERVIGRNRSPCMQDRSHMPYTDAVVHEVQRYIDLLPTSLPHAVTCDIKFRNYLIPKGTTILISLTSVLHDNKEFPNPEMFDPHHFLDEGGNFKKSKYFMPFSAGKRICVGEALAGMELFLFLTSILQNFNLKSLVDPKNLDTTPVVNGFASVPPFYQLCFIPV

For the molecule `COc1cc(C)[nH]c(=O)c1CN1CCc2c(Cl)cc([C@H](OC)C3COC3)c(Cl)c2C1=O` [MEVROMETOSTAT], the Papp at […], 2 µM in data set [1] was found to be 4.8 ×10⁻⁶ cm/s. This molecule also showed a T1/2 in data set [2] of 22 h. The IC50 on Cytochrome P450 2C9 is above 30000 nM. In addition, the Ki in data set [3] was 70 nM; in data set [4], below 0.1 nM. Also, the Time in the data set with Mus musculus [5] was determined as 24 h. For the same molecule, the inhibition in vivo at 100 mg/kg in the data set on Mus musculus [6] was determined as 13.8%.
